# Most compounds without a hit are left out; they make up all but 1.1% or so of the library.
# Keap1 Nrf2 FP: inhibitors of human Keap1-Nrf2 protein-protein interaction | Q14145 | Keap1 Kelch-Nrf2 peptide fluorescence polarization, 1536-well | inhibition, % at 9.4 µM | 0.15% of 340,000 active | AID 504523; in the data active = inhibition above about 12%;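 also: human Keap1 Kelch domain with fluorescein labeled Nrf2 9mer peptide probe; 0% = neutral control wells and 100% = peptide positive control; higher means more block of Keap1 binding to Nrf2 peptide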
# Target sequence (Q14145 whole entry, looked up, the tested form may be a part): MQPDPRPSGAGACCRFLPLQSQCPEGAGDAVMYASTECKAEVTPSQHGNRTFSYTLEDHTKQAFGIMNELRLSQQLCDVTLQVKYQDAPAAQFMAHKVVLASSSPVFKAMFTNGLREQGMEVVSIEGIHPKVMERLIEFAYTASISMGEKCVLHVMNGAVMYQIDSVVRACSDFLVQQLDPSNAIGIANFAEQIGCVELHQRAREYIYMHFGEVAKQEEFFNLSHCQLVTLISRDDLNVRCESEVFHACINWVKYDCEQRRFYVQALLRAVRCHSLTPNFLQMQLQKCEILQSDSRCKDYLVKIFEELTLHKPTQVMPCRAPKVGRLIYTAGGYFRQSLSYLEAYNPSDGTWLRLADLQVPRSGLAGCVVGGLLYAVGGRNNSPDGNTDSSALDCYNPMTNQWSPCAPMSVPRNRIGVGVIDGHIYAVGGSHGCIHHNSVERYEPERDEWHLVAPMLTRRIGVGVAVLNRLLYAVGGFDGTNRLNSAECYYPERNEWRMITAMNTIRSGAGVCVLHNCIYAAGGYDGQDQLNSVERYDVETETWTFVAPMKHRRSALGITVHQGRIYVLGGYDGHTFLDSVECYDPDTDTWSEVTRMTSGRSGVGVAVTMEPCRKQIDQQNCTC
# CAL PDZ FP-1: inhibitors of human CAL PDZ peptide binding; AID 602252; Q9HD26; inhibition, % at 24.9 µM; 0.92% of 300,000 active; purified CAL PDZ, TMR-peptide fluorescence polarization, 1 h;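 active = mean inhibition of at least 30% with at least half of replicates also reaching 30%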;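 also: 0% = DMSO neutral control and 100% = excess unlabeled competitor peptide PRC23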
# LANA DNA inh: blocks KSHV LANA C-terminal domain binding to DNA | inhibition, % at 9 µM | 0.078% of 340,000 active | MBP-C-LANA/FAM-LBS DNA binding, fluorescence polarization | AID 504423;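 active = highest replicate inhibition at or above 60% at 9 µM, even if other replicates fall short; inactive = all replicates below 60% inhibition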;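 also: 0% = neutral control wells and 100% = 4 µM acridine orange control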
# miR-122 sensor: miR-122 inhibition in Huh7 cells | 0.3% of 340,000 active | activation (reporter increase), % at 12.5 µM | Huh7 miR-122 Renilla luciferase sensor, 48 h; neutral wells = 0, positive control = 100;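 active = mean replicate activation score at least 90 and every replicate individually at or above 90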;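 also: higher luciferase means less miR-122 activity so hits act as miR-122 inhibitors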
# CAL PDZ FP-2: blocks peptide binding to human CAL PDZ domain | Q9HD26 | 0.02% of 330,000 active | inhibition, % at 20 µM | purified CAL PDZ, TMR-peptide fluorescence polarization, 1 h;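 active = highest replicate inhibition of at least 40%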;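 also: plate controls were DMSO neutral control wells for no effect and unlabeled competitor peptide control wells for full effect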
#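 System: purified tagged CAL PDZ domain construct (CerCALP). Schedule: 1 h incubation at room temperature before polarization reading. Medium: 25 mM sodium phosphate pH 7.4, 150 mM NaCl, TCEP, IgG, Thesit. Read-out: percent inhibition from loss of millipolarization. Measured by: FP readout, S and P plane fluorescence. Probe or stimulus: fluorescent TMR peptide probe.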
# Starred values were filed as active, the others as inactive; i = inactive; . = no result given; + = active, no number; [ ] = another dose, or the depositor's remark.
SMILES,Keap1 Nrf2 FP,CAL PDZ FP-1,LANA DNA inh,miR-122 sensor,CAL PDZ FP-2
Cc1ccc(S(=O)(=O)Nc2ccc3nc(C)sc3c2)cc1,-2,0,-1,15,-2
CCCNC(=O)CC1Sc2ccccc2NC1=O (configuration not stated),-2,.,-1,-2,0
O=C(NNC(=O)c1ccc[nH]1)Nc1cccc(C(F)(F)F)c1,4,71*,0,.,-1
CS(=O)(=O)c1ccc(C(=O)NC2CCCc3ccccc32)cc1 (configuration not stated),0,58*,-1,.,0
CCOC(=O)/C(C#N)=C/c1ccc(OCC(=O)Nc2ccc(C)c(C)c2)c(OC)c1,-1,-2,0,.,-2
Cc1c2cc(O)c(=O)cc-2oc2cc(O)c(O)cc12,121*,.,164*,5,10
C[C@@H]1CN([C@H](C)CO)S(=O)(=O)c2ccc(C#Cc3ccc(F)cc3)cc2O[C@@H]1CN(C)S(=O)(=O)c1ccc(F)cc1,.,.,.,10[16.7 µM],.
CCN(C(=O)Nc1cccc(Cl)c1)c1ccccc1,2,.,2,-9,1
Cc1ccnn1CC(=O)N/N=C/c1cccs1,0,-1,-2,.,-1
Cc1nc(/C(N)=N/OC(=O)c2ccccc2Cl)c(C(F)(F)F)o1,-3,68*,0,8,-1
Cc1ccc2cc(-c3noc(C(C)(C)C)n3)c(=O)[nH]c2c1,0,0,-1,206*,-1
CCOCCCn1c(=S)[nH]c2cc(C(=O)NC3CCCC(C)C3C)ccc2c1=O (configuration not stated),2,62*,1,0,-1
COc1ccc(OC)c(C2C3=C(COC3=O)Nc3cc4c(cc32)OCO4)c1 (configuration not stated),2,.,0,140*,0
O=C1Nc2ccc([N+](=O)[O-])cc2OC1CCN1CCN(Cc2ccc3c(c2)OCO3)CC1 (configuration not stated),-6,8,0,153*,0
O=C(Cc1ccc(F)cc1)NC1CCCCCC1,-9,-15,0,5,-2
CO[C@H]1CN(C)C(=O)c2ccc(NS(=O)(=O)c3ccccc3C)cc2OC[C@@H](C)NC[C@H]1C,.,.,.,-7[16.7 µM],.
Cc1ccc2nc(SCC(=O)NC3CCCc4ccccc43)[nH]c2c1 (configuration not stated),5,84*,-2,.,-1
O=C(Nc1ccncc1)c1cccc(S(=O)(=O)N2CCc3ccccc32)c1,-2,.,0,.,-2
O=C(NC1CCCc2ccccc21)c1cccc(Br)c1 (configuration not stated),-8,-3,2,.,0
COC(=O)c1ccc(OCc2nn[nH]n2)cc1,-3,61*,1,2,-2
CC(C)CCNC(=O)c1ccccc1NC(=O)C1=CSCCO1,-4,-2,2,3,-3
COc1ccc(CCNC(=O)c2c(N)no[n+]2[O-])cc1OC,0,-2,80*,.,1
Cc1nc2cc(NS(=O)(=O)c3ccccc3F)ccc2s1,5,-21,-1,.,-3
C[C@H](CO)N1C[C@H](C)[C@H](CN(C)C(=O)Nc2ccc(F)cc2)Oc2ccc(N(C)C)cc2C1=O,.,.,.,2[16.7 µM],.
CCCC(=O)Nc1cc(S(=O)(=O)N2CCCCC2)ccc1N1CCOCC1,5,59*,2,-4,0
SMILES,Keap1 Nrf2 FP,CAL PDZ FP-1,LANA DNA inh,miR-122 sensor,CAL PDZ FP-2
CC(=O)Nc1ccc(S(=O)(=O)NC(CC(=O)NCCC2=CCCCC2)C(C)C)cc1 (configuration not stated),2,45*,3,-2,0
OCCOCCN1CCN(C2=Nc3ccccc3Sc3ccccc32)CC1,i,-5,0,8,1
CC=Cc1ccc2n(c1=O)C[C@@H]1[C@@H](CO)[C@H](C(=O)Nc3ccc(-c4ccccc4)cc3)N(C(C)=O)[C@H]21 (mixture of isomers),.,.,.,1[16.7 µM],.
Cc1cccc(NC(=O)NC2CCCCCCC2)c1C,-1,3,-1,4,-2
Cc1cc(C(C)(C)C)cc(S(=O)(=O)Nc2cccc(C(=O)O)c2)c1C,-6,.,-1,29,-2
COc1ccc(OC)c(-c2csc(NC(=O)Cc3ccccc3F)n2)c1,2,5,1,117*,-1
CCCNC(=O)C[C@H]1C[C@H]2c3cc(NC(=O)CC4CC4)ccc3O[C@H]2[C@H](CO)O1,.,.,.,3[16.7 µM],.
O=C(C[C@H]1CC[C@@H](NC(=O)c2cccc(F)c2)[C@H](CO)O1)NCCN1CCCC1,.,.,.,1[16.7 µM],.
N/C(=N\OC(=O)Cc1ccccc1[N+](=O)[O-])c1cccnc1,-6,77*,5,.,.
O=C(NCCCN1CCCC1=O)c1cccc(S(=O)(=O)Nc2ccc(Br)cc2)c1,-3,7,-1,110*,-3
Cc1cc(C)c(C#N)c(Nc2ccccc2C)n1,-7,-4,-1,4,-1
Cc1cc(C)nc(NC(=O)c2c(Cl)cccc2Cl)n1,-1,-4,85*,.,1
CC12CCC(=O)CC1CCC1C2CCC2(C)C1CCC2(O)C(=O)CO (configuration not stated),1,0,9,2,0
COc1cccc(CN(c2ccc3c(c2)CCC3)S(=O)(=O)c2ccc(-n3cnnn3)c(OC)c2)c1,3,42*,0,25,-1
Cc1noc(C)c1S(=O)(=O)Nc1ccc2c(c1)C(=O)N([C@@H](C)CO)C[C@@H](C)[C@@H](CN(C)Cc1ccc3c(c1)OCO3)OCCCC[C@H](C)O2,.,.,.,-9[16.7 µM],.
CCc1ccc(S(=O)(=O)Nc2ccc(Cl)cn2)cc1,-1,-1,1,178*,-1
COC(=O)c1ccccc1-c1c2ccc(=N)cc-2oc2cc(N)ccc12,+,.,.,1,109*
COCC#Cc1ccc2c(c1)O[C@H](CN(C)S(=O)(=O)c1ccc(OC)cc1)[C@@H](C)CN([C@H](C)CO)S2(=O)=O,.,.,.,48[16.7 µM],.
O=C(CS(=O)(=O)c1ccccc1)c1cc2cc(F)ccc2oc1=O,-3,79*,0,8,-1
Oc1ccccc1C=NCCN=Cc1ccccc1O,-3,-4,0,-5,0
CCCCOC(=O)/C(=C\c1ccc([N+](=O)[O-])o1)NC(=O)c1ccccc1,-7,41*,-1,23,.
COC(=O)c1cccc(NC(=O)Nc2ccc(Cl)cc2)c1,-1,.,-2,-3,-1
CO[C@H]1CN(C)C(=O)c2ccc(NS(=O)(=O)c3ccc(C)cc3)cc2OC[C@@H](C)N(C(=O)NC(C)C)C[C@H]1C,.,.,.,0[16.7 µM],.
FC(F)(F)c1cc(-c2ccccc2)nc(N2CCCCC2)n1,-3,-4,-1,-3,1
S=c1nc[nH]c2c1ncn2-c1ccccc1,-6,48*,0,7,-1
CN(C)CC(=O)Nc1ccc2c(c1)[C@H]1C[C@@H](CC(=O)NCc3ccncc3)O[C@@H](CO)[C@H]1O2,.,.,.,-3[16.7 µM],.

# Screening results as filed in PubChem.
